Compound activity deposited in PubChem by Sanford-Burnham Center for Chemical Genomics.
Most compounds without a hit are left out; they make up all but 1.7% or so of the library.
STEP block – inhibitors of human striatal-enriched phosphatase STEP | recombinant STEP, OMFP fluorogenic substrate, fluorescence | inhibition, % at 20 µM | actives 0.25% (n = 360,000) | AID 588621;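 active = inhibition at 20 µM, scaled per plate between control wells, above about 37%, limit read from the data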;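 also: 0% = DMSO with enzyme and substrate and 100% = substrate only without enzyme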
Target sequence (P54829 whole entry, looked up): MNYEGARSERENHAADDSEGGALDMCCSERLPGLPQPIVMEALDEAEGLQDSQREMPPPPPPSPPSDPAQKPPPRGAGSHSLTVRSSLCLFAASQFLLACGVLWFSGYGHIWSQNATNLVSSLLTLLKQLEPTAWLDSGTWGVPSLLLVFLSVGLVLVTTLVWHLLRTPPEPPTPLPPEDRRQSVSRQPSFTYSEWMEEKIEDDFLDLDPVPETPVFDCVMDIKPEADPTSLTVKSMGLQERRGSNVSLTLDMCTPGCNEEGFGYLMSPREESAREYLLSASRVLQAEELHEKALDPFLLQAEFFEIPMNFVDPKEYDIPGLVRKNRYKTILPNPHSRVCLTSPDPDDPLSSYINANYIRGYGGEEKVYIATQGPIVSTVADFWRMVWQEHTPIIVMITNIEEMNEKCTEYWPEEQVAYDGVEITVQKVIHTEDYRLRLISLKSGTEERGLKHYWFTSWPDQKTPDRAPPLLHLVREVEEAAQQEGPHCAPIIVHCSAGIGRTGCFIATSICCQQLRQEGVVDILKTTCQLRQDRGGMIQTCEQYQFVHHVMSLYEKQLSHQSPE
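System: STEP phosphatase, cell-free reaction; Buffer or medium: Bis-Tris pH 6.0 buffer with DTT, detergent; Incubation: 20 min at room temperature, dark; Measured by: fluorescence, 480/540 nm.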
LMPTP block – blocks human LMPTP phosphatase; P24666; recombinant LMPTP-A, OMFP fluorogenic substrate, fluorescence intensity; actives 0.22% (n = 360,000); inhibition, % at 20 µM;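 active = compounds that cut the enzyme signal by at least half of the control window in the single-dose screen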;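 also: plate controls were DMSO wells with enzyme plus substrate for no effect and substrate without enzyme for full effect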
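Assay system: LMPTP-A enzyme. Input: 0.625 nM LMPTP-A final. Probe or stimulus: 400 µM OMFP. Compound dosing: single 20 µM dose. Schedule: 50 min dark incubation at room temperature. Detection: fluorescence intensity of OMFP turnover product. Read-out: percent inhibition versus substrate-only and uninhibited controls. Benchmarks: no-enzyme low control, uninhibited high control.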
Scp1 inh – inhibitors of human Scp-1 phosphatase; Q9GZU7; Recombinant Scp1, phosphopeptide, malachite green phosphate absorbance; inhibition, % at 20 µM; actives 0.88% (n = 340,000); AID 493091;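 active = inhibition above about 50% at 20 µM, limit read from the data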;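 also: plate controls were DMSO wells with enzyme for no effect and wells lacking enzyme for full effect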
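System: truncated SCP-1 phosphatase (76-261aa); medium: Tris acetate buffer pH 5.5 with MgCl2 and Tween-20; incubation: 45 min room-temperature reaction, 5 min colour, 30 min stabiliser; compound: single 20 µM dose, 1% DMSO; reagent: Phosphorylated 17-residue peptide substrate; read-out: % inhibition at 20 µM; technique: colorimetric free-phosphate detection, absorbance 630 nm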
SUMO1-SIM PPI – alters human SUMO1 binding to SIM partners; P63165; SUMO1 binding to a labelled peptide, TR-FRET, 1 h; inhibition, % at 20 µM; actives 0.33% (n = 360,000); AID 602429; in the data active = inhibition above about 37%
DNMT1 block – inhibitors of human DNMT1; P26358; DNMT1 molecular beacon, Hinp1I cleavage, fluorescence; inhibition (reported as % activation of signal), % at 10 µM; actives 0.83% (n = 360,000); AID 588458; in the data active = inhibition above about 50%
Scp1 confirm – confirmation of human Scp-1 phosphatase inhibitors | shares compounds with Scp1 inh | AID 540281 | recombinant SCP-1 catalytic domain, phosphate release, malachite green absorbance | actives 61% (n = 2,500) | inhibition, % at 20 µM;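 also: plate controls were DMSO with enzyme for no effect and buffer wells lacking enzyme for full effect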
Scp-1 MG ctr – counter-screen for Scp-1 inhibitors: colorimetric interference; shares compounds with Scp1 inh; Colorimetric interference counterscreen, malachite green absorbance 630 nm; apparent inhibition (interference), % at 20 µM; 2,500 tested, under 10 active; AID 540313;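 also: compounds added after enzyme reaction finished so only phosphate colour detection is probed; plate controls were DMSO wells with completed Scp-1 reaction for no effect and substrate wells lacking enzyme for full effect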
Scp-1 Tm shift – Scp-1 (human) binding by thermal shift | actives 25% (n = 1,500) | thermal shift relative to vanadate control, % at 40 µM | Recombinant SCP1, Sypro Orange thermal shift Tm | shares compounds with Scp1 inh | AID 540329;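 active = substances whose mean melting-temperature shift, as a percentage of the reference inhibitor's shift, reaches about 5.3%, limit read from the data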;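 also: 0% = Tm of DMSO wells and 100% = Tm with sodium orthovanadate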
* marks the source's active call; other numbers are inactive results; · = no result given.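 The calls were made as follows, unless noted: active = inhibition of at least 30% at 20 µM; inactive = the rest.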

SMILES	STEP block	LMPTP block	Scp1 inh	SUMO1-SIM PPI	DNMT1 block	Scp1 confirm	Scp-1 MG ctr	Scp-1 Tm shift
COc1ccccc1NS(=O)(=O)c1ccc(OC)c([N+](=O)[O-])c1	0	-1	-6	-10	2	·	·	·
CCN(CC)S(=O)(=O)c1cc(NS(=O)(=O)c2cccc(C(=O)O)c2)ccc1C	4	-2	-5	5	-2	·	·	·
CSc1ccccc1NC(=O)c1cc2ncc(Br)cn2n1	3	2	60*	-5	22	50*	-13	-3
CCOC(=O)c1c(-c2ccco2)csc1NC(=O)COC(=O)c1cnccn1	2	4	60*	10	13	29	-24	·
Cc1cccc2cc(C(c3nnnn3C(C)(C)C)N(Cc3ccco3)CC3CCCO3)c(=O)[nH]c12 (stereo unspecified)	3	18	61*	4	7	53*	-7	-2
CN(CC(=O)Nc1cccc(F)c1)C(=O)/C=C/c1ccc2ccccc2n1	2	0	7	-7	0	·	·	·
COc1ccc(NC(=O)CN(c2ccccc2)S(=O)(=O)N(C)C)cc1OC	0	9	76*	3	13	69*	-2	-4
Nc1nccc(SCc2ccc(Cl)cc2Cl)n1	-2	0	-2	4	-9	·	·	·
Cc1ccc(S(=O)(=O)N2CCCC(C(=O)NCCc3ccc(S(N)(=O)=O)cc3)C2)cc1 (stereo unspecified)	-1	0	2	1	-1	·	·	·
CSc1ccc(NC(=O)Nc2ccc(C(=O)NCC(=O)O)cc2)cc1	11	39	52*	10	15	36*	-21	6.0*
CCOc1ccc(/C=C2\SC(=S)N(CCC(=O)Nc3cccc(C(=O)O)c3)C2=O)cc1	54*	74*	85*	-16	0	61*	-20	37*
O=C(c1ccc(S(=O)(=O)Nc2ccccc2F)cc1)N1CCN(c2ccccn2)CC1	-1	0	2	1	-1	·	·	·
COc1ccccc1NCCC(=O)O	5	-1	-2	-4	1	·	·	·
COCCn1c(SCC(=O)Nc2sc(C)c(C)c2C#N)nnc1-c1ccc(OC)cc1	-3	-1	-9	0	2	·	·	·
COc1ccc(CN2CCN(C(=O)Cn3nc(C(=O)O)c4ccccc4c3=O)CC2)cc1F	0	0	57*	-13	0	-4	-11	·
Cc1cccc(NC(=O)C2CC2c2ccccc2)c1C (stereo unspecified)	2	0	-2	4	3	·	·	·
c1ccc(CCn2nnnc2C(c2cccs2)N2CCN(Cc3ccc4c(c3)OCO4)CC2)cc1 (stereo unspecified)	-1	1	67*	-5	-4	23	6	·
CCOC(=O)N1CCN(C(=O)c2ccccc2N(Cc2ccccc2)S(=O)(=O)c2ccccc2)CC1	-2	0	-10	9	-2	·	·	·
CCSC1=N/C(=C\c2ccc(OC)cc2)C(=O)N1	-2	-1	50*	-13	4	2	-3	·
COc1ccc(OC)c(NC(=O)CSc2ncnc3sc(C)cc23)c1	3	17	80*	27	24	64*	-12	12*
Cc1ccc(S(=O)(=O)CCC(=O)OCC(=O)N2CCc3ccccc32)cc1	-1	0	60*	6	0	-9	-10	·
Cc1ccccc1-c1cc2nc(NCc3cccnc3)n(C)c(=O)c2s1	0	1	·	-10	-6	·	·	·
O=C(CCC1CC(=O)Nc2ccccc21)NCc1ccc(F)cc1 (stereo unspecified)	-2	-3	-8	1	-10	-8	-7	·
Cc1ccc(CSc2nnc(SCC(=O)N/N=C/C=C/c3ccccc3[N+](=O)[O-])s2)cc1	4	1	-5	-4	-1	·	·	·
CCc1cc(C(=O)OC)c(NC(=O)CCC(=O)O)s1	2	-2	62*	0	-2	-10	-11	·
